Screens as filed in PubChem BioAssay.
Hits are enriched below; roughly 2.5% of the tested compounds scored in any of these assays.
HTRA1 inh = HTRA1 (human) protease inhibition; Q92743; recombinant HTRA1, FP-rhodamine activity-based probe, fluorescence polarization; inhibition, % at 5.96 µM; hit rate 0.5% among 340,000; in the data active = inhibition above about 36%;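 also: 0% = enzyme with DMSO and 100% = wells lacking enzyme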
SIAE inh = blocks human sialic acid acetylesterase; Q9HAT2; SIAE FP-Rh probe binding, fluorescence polarization; inhibition, % at 9.66 µM; hit rate 0.69% among 370,000; AID 1053197;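 active = inhibition above a cutoff: mean of compounds within the control limits plus 3 SD of those, cut at about 17% in these data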;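 also: 0% = plate median of compound wells and 100% = probe without SIAE protein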
TCR-CD3 inh = inhibitors of human TCR-CD3 interaction | hit rate 0.37% among 360,000 | inhibition, % at 9.4 µM | TAMRA-labeled TCR probe fluorescence, biochemical | AID 651800; in the data active = inhibition above about 19%;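 also: recombinant mutant TCR 2C K166C tagged with TAMRA read by polarization; 0% = receptor in buffer alone and 100% = receptor with positive control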
ABHD4 inh = inhibitors of mouse ABHD4. Q8VD66. purified mABHD4, FP-Rh probe fluorescence polarization. inhibition, % at 8.92 µM. hit rate 0.54% among 370,000. AID 720543;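 active = inhibition exceeding the mean over every tested compound plus 3 SD, cut at about 30% in these data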;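 also: 0% = plate median of compound wells and 100% = S159A mutant with DMSO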
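assay system = mABHD4 protein | compound dosing = single nominal dose of 8.92 µM, 0.89% DMSO final | read-out basis = percent inhibition of probe binding, normalized to plate controls | schedule = Enzyme–compound pre-incubation 45 min, then probe 60 min, both 25 °C | detection = fluorescence polarization, excitation 525 nm, emission 598 nm, BODIPY TMR filters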
PRMT1 inh = blocks human protein arginine methyltransferase 1 | Q99873 | recombinant PRMT1, activity-based probe fluorescence polarization | inhibition, % at 2.79 µM | hit rate 1.3% among 370,000 | AID 652257;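 active = inhibition above about 21% made by adding two undisclosed values, limit read from the data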
Target sequence (Q99873 whole entry, looked up): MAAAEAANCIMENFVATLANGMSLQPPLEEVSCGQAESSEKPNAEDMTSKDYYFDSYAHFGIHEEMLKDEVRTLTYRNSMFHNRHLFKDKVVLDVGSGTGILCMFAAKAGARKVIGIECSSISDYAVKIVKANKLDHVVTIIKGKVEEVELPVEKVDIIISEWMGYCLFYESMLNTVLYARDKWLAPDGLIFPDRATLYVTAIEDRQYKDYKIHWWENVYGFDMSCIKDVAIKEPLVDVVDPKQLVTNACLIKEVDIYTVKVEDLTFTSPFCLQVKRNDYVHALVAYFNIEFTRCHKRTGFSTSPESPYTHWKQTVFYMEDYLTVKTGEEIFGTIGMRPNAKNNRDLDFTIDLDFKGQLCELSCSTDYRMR
PRMT1 confirm = confirmation of human PRMT1 inhibitors. hit rate 42% among 3,300. shares compounds with PRMT1 inh. recombinant His-PRMT1, activity-based probe fluorescence polarization. inhibition, % at 2.79 µM;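 active = mean inhibition across replicates above the hit cutoff derived for the earlier primary screen, cut at about 22% in these data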
Numbers without * were called inactive; · = not tested or not shown.

SMILES	HTRA1 inh	SIAE inh	TCR-CD3 inh	ABHD4 inh	PRMT1 inh	PRMT1 confirm
COC(=O)[C@H](C)NC(=O)[C@@H]1CCCN1C(=O)CNP(=O)(OCc1ccccc1)OCc1ccccc1	·	2	·	5	-1	·
CN(C)c1cccc(/C=C2\CC3(OC(=O)c4ccc(F)cc4)CCCN2C3)c1 (stereo unspecified)	·	8	·	7	2	·
O=C(CSc1nccc(=O)[nH]1)Nc1ccc(F)c(Cl)c1	-5	5	0	-1	42*	30*
COC(=O)c1cc2c(c3c4cc(C)ccc4n(S(=O)(=O)c4ccc(OC)cc4)c13)C(=O)N(Cc1ccccc1OC)C2	·	-4	7	2	2	·
O=C(N[C@H](C(=O)N1CCC[C@H]1C(=O)NCCc1ccccc1Cl)C1CCCCC1)c1cccs1	·	4	-1	-21	-1	·
COc1ccc(-c2[nH]c(-c3ccc(C)cc3)nc2SCC(=O)Nc2nccs2)cc1	-12	3	-6	-4	7	·
COc1ccc2c(c1)S/C(=C\C(=O)c1ccncc1)N2C	1	4	-1	-5	45*	11
COc1ccc(N2CC(C(=O)N3CCC(c4nc5ccccc5[nH]4)CC3)CC2=O)cc1 (stereo unspecified)	-2	2	-6	5	0	·
COc1ccc(CNc2nc(=S)[nH]c3cc(OC)c(OC)cc23)cc1	-5	2	-1	3	3	·
O=S(=O)(CC1NCc2ccccc21)NC1CCCC1 (stereo unspecified)	·	-1	·	-10	-2	·
Cn1cccc1C(=O)OCC(=O)NCc1ccc2c(c1)OCO2	-6	8	26*	10	126*	3
OC(c1ccccc1)(c1ccccc1)C1CCN(CCCNc2ccccc2F)CC1	·	4	·	3	1	·
COc1ccc(N2C(=O)CC(Sc3nnc(-c4ccccc4)o3)C2=O)cc1 (stereo unspecified)	-1	-14	-6	0	63*	39*
O=C(Nc1ccccc1)C(Cl)C(=O)c1ccccc1 (stereo unspecified)	-2	3	2	1	62*	79*
Cc1ccc(OCc2nn3c(C4CCCCC4)nnc3s2)cc1	·	-2	·	-3	8	·
COc1ccc(-c2cn(-c3ccc(C)c(Cl)c3)c(=S)[nH]2)cc1OC	3	0	-1	6	7	·
COc1cc(Cl)c(C)cc1NC(=O)CSc1sc2c(O)cc(=O)[nH]c2c1C#N	-3	-7	-3	-4	36*	12
COC(=O)c1ccc(NC(=O)c2nc(S(=O)(=O)Cc3cccc(C)c3)ncc2Cl)cc1	-18	-4	0	-12	52*	38*
CCOC(=O)c1c(NS(=O)(=O)c2ccc(Br)cc2)sc2c1CCC2	15	-2	4	29	27*	13
CCC(C)(C)n1nnnc1C(C(C)C)N(Cc1ccco1)Cc1cc2cc3c(cc2[nH]c1=O)OCO3 (stereo unspecified)	0	-4	-2	0	41*	5
COc1cccc(NC(=O)C2CC(=O)n3cnnc3S2)c1 (stereo unspecified)	-4	1	-3	1	79*	61*
COc1ccc(CN2C(=O)CCCC2(C)c2nnnn2-c2ccc3c(c2)OCCO3)cc1 (stereo unspecified)	·	-1	·	-1	-3	·
CC1(C(=O)Nc2cnc3ccccc3c2)CCN1Cc1ccc(-c2ccccc2)o1 (stereo unspecified)	·	9	-9	5	34*	11
COc1cccc(C2CC(=O)N3CN(c4cccc(Cl)c4C)CSC3=C2C#N)c1OC (stereo unspecified)	-16	7	-6	15	29*	54*
CC(C)COC(=O)NCC12C=CC(O1)C1C(=O)N(c3ccc(Cl)cc3)C(=O)C12 (stereo unspecified)	1	0	-2	4	37*	33*
SMILES	HTRA1 inh	SIAE inh	TCR-CD3 inh	ABHD4 inh	PRMT1 inh	PRMT1 confirm
CCOc1ccc(N2C(=O)CC(NCC#N)C2=O)cc1 (stereo unspecified)	0	2	1	4	33*	46*
COC[C@@H]1CCCN1c1ccc2c(c1)O[C@H]1CCN(C1)S2(=O)=O	·	0	·	0	-2	·
CCOC(=O)[C@@]12CN(C(=O)OC(C)(C)C)CC=C1N(Cc1ccc(OC)cc1)C(=O)[C@H]2CC(=O)N1CCC(c2ccccc2)CC1	·	-1	·	7	1	·
Cc1cc(Br)cn2c(Cc3ccsc3)c(-c3ccco3)nc12	·	0	-1	11	27*	12
O=C(NC(=S)NC1CCSC1=O)c1cccs1 (stereo unspecified)	7	2	6	2	36*	10
CS(=O)(=O)c1ccccc1C(=O)Nc1ccc(-c2nc3ccccc3[nH]2)cc1	-5	1	0	-4	-2	·
O=S1(=O)c2ccc(Br)cc2OC[C@@H](Cc2ccccc2)N1Cc1cn(Cc2ccc(C(F)(F)F)cc2)nn1	·	3	·	-2	-1	·
C=CCN1C(=O)[C@H](CC(=O)NCCC(C)C)[C@@]2(C(=O)OCC)CCCC=C12	·	1	·	0	-6	·
CCOC(=O)[C@]12CCCC=C1N(CCCOC)C(=O)[C@@H]2CC(=O)NCC1CCCCC1	·	0	·	1	4	·
CCOc1ccc(N2C(=O)C3ON(c4ccccc4)C(c4ccco4)C3C2=O)cc1 (stereo unspecified)	-14	4	4	9	-2	·
Oc1c(/C=N/c2ccccn2)sc2ccccc12	-1	-12	-19	-8	25*	15
O=C1CC(N2CCCCC2)C(=O)N1c1ccccc1 (stereo unspecified)	4	-1	7	10	81*	13
COc1ccc(/C=C2\SC(c3ccc(C)cc3)=NC2=O)cc1OC	-14	-10	3	4	19	·
Cc1ccc(/C=C2/NC(=O)N(c3ccccc3)C2=O)o1	2	2	2	8	60*	30*
CCN1C(=O)N/C(=C/c2ccc(Sc3ccc(C)cc3)o2)C1=O	-9	4	0	-1	3	·
COc1ccc(-c2csc(NNC3=NCCCCC3)n2)cc1	·	6	6	10	38*	32*
CC(C)(C)N(NC(=O)Nc1ccccc1)C(=O)c1ccccc1	3	-3	-5	-1	-4	·
NC(=O)c1ccc(NCCc2ccccc2)c([N+](=O)[O-])c1	-8	-5	8	3	-3	·
O=S1(=O)c2c(NCc3ccco3)cccc2Oc2ccccc2CN1Cc1cn(Cc2ccc(F)cc2)nn1	·	7	·	-6	5	·
C=CCOc1ccc(C2C(C(=O)c3cccs3)=C(O)C(=O)N2c2nnc(C)s2)cc1 (stereo unspecified)	-11	-9	3	-9	41*	25*
COc1ccc(OC)c(C2CC(=O)N3CN(c4cccc(Cl)c4C)CSC3=C2C#N)c1 (stereo unspecified)	-8	-2	0	5	45*	64*
